Source: PubChem (The Scripps Research Institute Molecular Screening Center)
In the library only some 1.8% were active in any assay of this set; here they are far more common.
TDP2 inh = blocks human TDP2 phosphodiesterase activity; O95551; recombinant TDP2, T5PNP hydrolysis, p-nitrophenol absorbance 415 nm; inhibition, % at 12.8 µM; actives 0.34% (n = 370,000); AID 720702;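 active = inhibition above the mean of all tested compounds plus 3 SD, set per campaign, cut at about 25% in these data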
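System – recombinant human TDP2 · Amount – 120 nM TDP2 per well · Buffer or medium – Mg2+-containing Tris-HCl buffer, pH 7.5 · Reagent – T5PNP substrate, 5 mM · Dosing – 12.8 µM single point, 1% DMSO · Incubation – 2 h at 37 °C · Measured by – epi absorbance · Read-out basis – percent inhibition · Benchmarks – high control without enzyme, low control DMSO plus TDP2 · Repeats – singlicate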
LEDGF integ inh = blocks HIV-1 LEDGF/p75-dependent DNA integration; TR-FRET IN-LEDGF/p75 DNA integration, Eu/Cy5; inhibition, % at 3.7 µM; actives 0.64% (n = 370,000);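 active = inhibition above the screen-wide mean plus 3 SD, cut at about 13% in these data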;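 also: signal is the Cy5 over europium emission ratio at 671 and 618 nm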
HCV core dimer = blocks dimerization of HCV core protein; AID 1899; inhibition, % at 5 µM; TR-FRET GST/Flag-core106 dimerization, 1536-well; actives 0.33% (n = 300,000);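 active = inhibition above the mean of all tested compounds plus 3 SD, set per screening campaign, cut at about 45% in these data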
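Material: GST/Flag-tagged HCV core106 proteins. Incubation: 4 h, 22.5 °C incubation. Read-out basis: inhibition (%) from 671 over 617 nm ratio. Measured by: TR-FRET, excitation 340 nm, emission 617 and 671 nm.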
UHRF1 MBD2 ctr = blocks human UHRF1 binding to methylated DNA; actives 0.75% (n = 370,000); UHRF1 binding to methylated oligo, TR-FRET; Q96T88; inhibition, % at 4.4 µM; in the data active = inhibition above about 21%;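 also: UHRF1 SRA domain binding a hemimethylated CpG hairpin DNA probe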
MBD2 inh = blocks human MBD2 binding to methylated DNA; Q9UBB5; TR-FRET, MBD2 binding to methylated oligonucleotide; inhibition, % at 4.4 µM; actives 0.31% (n = 370,000); AID 686964; in the data active = inhibition above about 13%
Target sequence (Q9UBB5 whole entry, looked up): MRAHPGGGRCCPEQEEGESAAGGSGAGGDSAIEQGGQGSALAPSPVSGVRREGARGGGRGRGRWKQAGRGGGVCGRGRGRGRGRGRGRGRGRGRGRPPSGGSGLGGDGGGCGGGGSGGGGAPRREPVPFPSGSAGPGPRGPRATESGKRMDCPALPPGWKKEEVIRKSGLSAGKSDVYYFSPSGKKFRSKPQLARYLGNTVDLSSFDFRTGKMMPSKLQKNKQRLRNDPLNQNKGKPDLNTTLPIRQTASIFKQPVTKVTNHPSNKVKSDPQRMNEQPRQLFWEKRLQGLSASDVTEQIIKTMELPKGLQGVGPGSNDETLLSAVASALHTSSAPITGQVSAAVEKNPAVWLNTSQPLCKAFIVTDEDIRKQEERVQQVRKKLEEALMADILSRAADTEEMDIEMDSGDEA
TDP2 inh conf = confirmation of human TDP2 inhibitors; shares compounds with TDP2 inh; recombinant human TDP2, absorbance read-out; inhibition, % at 12.8 µM; actives 22% (n = 1,100); in the data active = inhibition above about 25%
Large screens that a line does not name were inactive (follow-up assays come after a bar, where shown).

CCOc1ccc2nc(SCC(=O)NCC3CCCO3)c(C#N)cc2c1 (configuration not stated)	TDP2 inh 27 | TDP2 inh conf inactive
COc1ccc(CCNCC(=O)Nc2ccc(C)c(S(=O)(=O)N(C)C)c2)cc1OC	TDP2 inh 32 | TDP2 inh conf inactive
Cc1ccc2nc(-c3ccc4c(c3)NC(=O)CO4)cn2c1	TDP2 inh 25 | TDP2 inh conf inactive
COc1ccccc1OCCn1cc(/C=C(\C#N)C(=O)NCc2ccco2)c2ccccc21	TDP2 inh 103 | TDP2 inh conf inactive
COc1ccc2c3c([nH]c2c1)[C@]1(CCNC=O)Nc2ccccc2C1=NCC3	none (no result: HCV core dimer)
CC(=O)c1ccc(NC(=O)CN2CCN(CC(=O)Nc3ccc(C(C)=O)cc3)CC2)cc1	none (no result: HCV core dimer)
CC(=O)c1ccc(NC(=O)CNC2CCCCC2)cc1	TDP2 inh 26 | TDP2 inh conf inactive
COc1cc(CCC(=O)Nc2ncc(C)s2)cc(OC)c1OC	none
O=C(Nc1c(-c2ccccc2)[nH][nH]c1=O)c1ccc2c(c1)OCO2	TDP2 inh 48 (no result: HCV core dimer) | TDP2 inh conf inactive
N=c1c2c(ccn1CCCCc1ccccc1)Oc1ccc3ccccc3c1C2c1ccccc1 (configuration not stated)	none (no result: HCV core dimer)
CCOC(=O)c1cc2c(ccn2C)n1Cc1ccccc1C	TDP2 inh 26 | TDP2 inh conf inactive
O=C(c1cccnc1)N1CCN(Cc2ccc3ccccc3c2)CC1	TDP2 inh 31 | TDP2 inh conf inactive
CN(CCOc1ccccc1)CC(=O)Nc1ccc(S(=O)(=O)N2CCCC2)cc1	TDP2 inh 30, UHRF1 MBD2 ctr 25 | TDP2 inh conf inactive
COC(=O)c1cccc(C(=O)N2CCCC(C(=O)c3cccc(OC(C)C)c3)C2)c1 (configuration not stated)	TDP2 inh 28 | TDP2 inh conf inactive
COC(=O)[C@]12C[C@H](CC(=O)NCC34CC5CC(CC(C5)C3)C4)C(=O)N(Cc3ccco3)C1=C[C@H](C1CCCC1)O[C@@H]2C	none (no result: HCV core dimer)
O=C1COc2ccccc2C(c2nnnn2-c2ccc3ccccc3c2)N1C1CC1 (configuration not stated)	none (no result: HCV core dimer)
O=C(OC12CCCN(C1)/C(=C/c1ccc(Cl)cc1)C2)C1CCCC1 (configuration not stated)	none (no result: HCV core dimer)
CCCCNc1cc(NC(C)=O)cc2cc(OC)c(OC)cc12	TDP2 inh 30 | TDP2 inh conf 29
CCCC[C@@H]1C(=O)N2N=Cc3cscc3[C@H]2N2N=Cc3cscc3[C@@H]12	none (no result: HCV core dimer)
Cc1cc(OC(=O)c2ccccc2)n(CCC#N)n1	TDP2 inh 50 | TDP2 inh conf inactive
CCOC(=O)c1c(C)[nH]c(C(=O)CN2CC(C)OC(C)C2)c1C (configuration not stated)	TDP2 inh 29 | TDP2 inh conf inactive
COc1ccc(C2=NN(C(=O)CCC(=O)O)C(c3ccc(OC)c(OC)c3)C2)cc1 (configuration not stated)	TDP2 inh 25 | TDP2 inh conf inactive
COc1cc(C(C)=O)ccc1OCC(O)CN1CCN(c2ccccn2)CC1 (configuration not stated)	TDP2 inh 26 | TDP2 inh conf inactive
N#Cc1c(NC(=O)c2ccc(Br)o2)n(-c2ccccc2)c2nc3ccccc3nc12	TDP2 inh 28 | TDP2 inh conf 60
O=S(=O)(Nc1c(O)ccc2ccccc12)c1ccc(F)cc1	TDP2 inh 25 | TDP2 inh conf inactive
O=C(c1ccc(Cl)c(Cl)c1)N1CCC(Oc2cccnc2)CC1	none (no result: HCV core dimer)
NC(=O)COC(=O)CCCSc1nc2ccccc2s1	none
CCc1cc(SC#N)cc(C)c1N	TDP2 inh 32 | TDP2 inh conf inactive
COc1ccc(CC(=O)OC(C)C(=O)NCc2ccc3c(c2)OCO3)cc1OC (configuration not stated)	TDP2 inh 44 | TDP2 inh conf inactive
O=C(O)Cc1ccccc1C(=O)O	none
COC(=O)[C@]12C[C@H](CC(=O)NCc3ccc(C)o3)C(=O)N(CCc3ccc(OC)c(OC)c3)C1=C[C@H](C(C)C)O[C@@H]2C1CC1	none (no result: HCV core dimer)
O=C(/C=C/c1ccco1)NCc1ccco1	none
CCc1cc(C(=O)N=Nc2c(O)[nH]c3c(Br)cc(Br)cc23)c2ccccc2n1	none
COc1ccc(CNC(=O)c2ccc(CS(=O)(=O)c3ccccc3C)o2)cc1	TDP2 inh 26 | TDP2 inh conf inactive
COc1ccc(N2CCN(CC(=O)N3c4ccccc4CC3C)CC2)cc1 (configuration not stated)	TDP2 inh 26 | TDP2 inh conf inactive
O=S(=O)(NC1CCSc2ccccc21)c1ccc(Cl)nc1 (configuration not stated)	TDP2 inh 28 | TDP2 inh conf inactive
CN1CCN(CC(=O)Nc2nc3ccccc3s2)CC1	TDP2 inh 25 | TDP2 inh conf inactive
Cc1ccc(C(=O)CSc2nnc3ccccn23)c(C)c1	none
C=CCC12C=C(OC)C(=O)C(C1=O)C1c3ccccc3CC12 (configuration not stated)	none (no result: HCV core dimer)
O=C(NC(N1CCOCC1)C(Cl)(Cl)Cl)c1ccccc1Cl (configuration not stated)	TDP2 inh 27 | TDP2 inh conf inactive
COc1ccc(NC(=O)c2sc(NC(=O)COc3ccccc3)nc2C)cc1	none
CCC(Oc1ccccc1)C(=O)Nc1ccc(C)c(S(=O)(=O)N2CCOCC2)c1 (configuration not stated)	TDP2 inh 29 | TDP2 inh conf inactive
O=C(Nc1c[nH]c(=O)[nH]c1=O)c1ccc2c(c1)C(=O)N(c1cccc([N+](=O)[O-])c1)C2=O	none (no result: HCV core dimer)
Cc1nonc1C(=O)N/N=C/c1ccc(O)c(O)c1	none
CCOC(=O)C1CCN(c2cc3c(cc2NC(=O)c2ccccc2Br)n(C)c(=O)n3C)CC1	TDP2 inh 26 | TDP2 inh conf inactive
CCCCn1nnnc1C(c1ccccc1)N1CCN(C/C=C/c2ccccc2)CC1 (configuration not stated)	none (no result: HCV core dimer)
COC(=O)c1oc2c(c1C)C(=O)CCC2	none
COc1ccccc1NC(=S)OC1CCC12CCC(c1ccccc1)CC2 (configuration not stated)	none (no result: HCV core dimer)
Cc1nnc(SCC(=O)N(C)Cc2ccccc2)[nH]c1=O	TDP2 inh 43 | TDP2 inh conf inactive
CCCc1cc(=O)[nH]c(SCC(=O)N(C)Cc2ccccc2)n1	none
COc1cc(CCC(=O)Nc2nccs2)cc(OC)c1OC	TDP2 inh 29 | TDP2 inh conf inactive
Cc1nc2cc(NC(=O)N(C)c3ccc4ccccc4c3)ccc2o1	TDP2 inh 44 | TDP2 inh conf inactive
O=C1[C@@H](CCc2ccccc2)[C@@H]2c3ccccc3C=NN2[C@@H]2c3ccccc3C=NN12	none (no result: HCV core dimer)
CC1CCCC(NC(=O)COC(=O)c2sc3ccccc3c2Cl)C1C (configuration not stated)	none
Cc1ccc(CC(=O)N(Cc2ccccc2)c2ccccn2)cc1	none
